Compound activity (PubChem)
Only some compounds are listed: those with a hit (about 2.3% of all), similar ones and a draw of the others.
SKN-1 inh: inhibitors of C. elegans SKN-1; C. elegans VP596 Pgst-4::GFP/RFP ratio, acrylamide-induced, 24 h; inhibition, % at 21.8 µM; 360,000 compounds, 0.49% hits; AID 624304;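 active = interference check ratio from 0.5 to 1.5 plus GFP to RFP signal ratio inhibition reaching or exceeding a fixed threshold, cut at about 30% in these data, passing the limit was not always enough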
SUMO1 PPI mod: alters human SUMO1 binding to SIM partners; P63165; SUMO1 binding to a labelled peptide, TR-FRET, 1 h; inhibition, % at 20 µM; 360,000 compounds, 0.33% hits; AID 602429; in the data active = inhibition above about 37%
Rpn11 inh: inhibitors of human proteasome Rpn11; O00487; human 26S proteasome, Ub4-pepOG fluorescence polarization; 20S core pre-blocked with epoxomicin; inhibition, % at 20 µM; 360,000 compounds, 0.59% hits; AID 588493;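 active = inhibition at 20 µM, scaled to each plate's controls, above about 33%, limit read from the data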
DNMT1 inh: inhibitors of human DNMT1; inhibition (reported as % activation of signal), % at 10 µM; DNMT1 molecular beacon, Hinp1I cleavage, fluorescence; AID 588458; P26358; 360,000 compounds, 0.83% hits; in the data active = inhibition above about 50%
CSN inh: CSN deneddylation inhibition | Purified CSN, SCF-Nedd8-OG deneddylation, fluorescence polarization | inhibition, % at 12.5 µM | 360,000 compounds, 0.38% hits | AID 651999;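 active = pattern-corrected inhibition above about 35%, with an unprinted fluorescence ratio check between 0.5 and 1.5, limit read from the data, passing the limit was not always enough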
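test system = HEK293T-derived human Csn5 enzyme | amount = 0.24 nM Csn5 enzyme, final concentration | medium = Tris/NaCl/DTT buffer, pH 7.5 | schedule = 90 min reaction at room temperature | signal = FP | evaluation = inhibition of Csn5 cleavage, % | compound dosing = single dose of 12.5 µM compound with 0.25% DMSO | probe or stimulus = 10 nM SCFSkp2-Nedd8OG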
MT1-MMP act inh: inhibitors of human MT1-MMP activation; AID 651647; GFP/RFP ratio change, % at 20 µM; 360,000 compounds, 0.061% hits; P50281; HT1080 RFP-PRO-GFP cells, GFP/RFP ratio fluorescence, overnight; percent of plate control window, DMSO zero;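 active = GFP/RFP ratio change of at least 30% with cell ATP level not reduced by more than half and red fluorescence within 50% of control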
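Assay system: HT1080 cells carrying an RFP-PRO-GFP reporter | Dosing: Single dose of 20 µM compound, 1% DMSO final | Incubation: Cells overnight before dosing, compound overnight, 37 °C, 5% CO2 | Evaluation: GFP/RFP fluorescence ratio | Control set: DMSO and RFP-L50D-GFP cell wells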
DNMT1 interf DR: shows spectral interference in the DNMT1 beacon assay; shares compounds with DNMT1 inh; molecular beacon fluorescence, spectral interference counter-screen; IC50, µM; 200 tested, under 10 active; call rule not given here
DNMT1 inh conf: DNMT1 inhibition confirmation, single concentration; shares compounds with DNMT1 inh; DNMT1 molecular beacon HinP1I cleavage, fluorescence; inhibition, % at 10 µM; 2,300 compounds, 8% hits; AID 602385;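 active = average inhibition of at least 30% in the single-concentration confirmation test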
Beacon interf: shows spectral interference in the DNMT1 beacon assay; activation (fluorescence interference), % at 10 µM; DNMT1 molecular beacon spectral interference counterscreen, fluorescence 485/520; shares compounds with DNMT1 inh; 2,300 compounds, 1% hits;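 active = activation of at least 30% at 10 µM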;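 also: DNMT1 catalytic domain with a HinP1I cleavage step and a FAM/dabcyl DNA beacon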
Rpn11 inh conf: confirmation of human proteasome Rpn11 inhibitors; shares compounds with Rpn11 inh; 1,900 compounds, 29% hits; inhibition, % at 20 µM; purified human 26S proteasome, Ub4-pepOG fluorescence polarization; proteasome pretreated with epoxomicin
MMP-2 counter-1: counter-screen for RPN11 inhibitors: inhibition of human MMP-2; 1,900 compounds, 4% hits; recombinant MMP-2, FRET peptide cleavage fluorescence; shares compounds with Rpn11 inh; inhibition, % at 20 µM;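 also: human MMP-2 activated beforehand with APMA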
Thrombin inh: thrombin (bovine) inhibition counter-screen. shares compounds with Rpn11 inh. 1,900 compounds, 13% hits. bovine thrombin cleavage of Ub4-pepOG, fluorescence polarization. AID 602333. inhibition, % at 20 µM;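 active = mean inhibition at least 40% at 20 µM, or signal 3 deviations below plate average, so some actives read negative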
CSN deneddyl val: Csn5 (human) deneddylation inhibition, single-concentration validation. shares compounds with CSN inh. AID 720654. inhibition, % at 16.6 µM. 540 compounds, 62% hits. Csn5 deneddylation of SCF-Nedd8OG, fluorescence polarization, 90 min; in the data active = inhibition above about 50%
MMP-2 counter-2: counter-screen for CSN deneddylation inhibitors: human MMP-2 inhibition; shares compounds with CSN inh; recombinant MMP-2, FRET substrate fluorescence, 60 min; 540 compounds, 33% hits; inhibition, % at 16.6 µM;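 active = corrected plate-normalized z-score of 5 or more, or -5 or less, or inhibition of 15% or more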
Thrombin cntr: blocks bovine thrombin in a CSN deneddylation counter-screen | shares compounds with CSN inh | bovine thrombin cleavage of Ub4-pepOG, fluorescence polarization | inhibition, % at 16.6 µM | 540 compounds, 49% hits;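 active = inhibition at or above a set limit, with a fluorescence interference ratio between 0.5 and a set maximum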
A number is an active result; n = inactive; x = no result shown. Rule as the data show it, unless noted: active = inhibition above about 40%; inactive = the rest.

SMILES	SKN-1 inh	SUMO1 PPI mod	Rpn11 inh	DNMT1 inh	CSN inh	MT1-MMP act inh	Rpn11 inh conf	MMP-2 counter-1	Thrombin inh	others
COc1cccc(N=Cc2c(O)n(Cc3ccco3)c(=O)[nH]c2=O)c1	n	n	n	n	n	n	x	x	x
C=Cc1ccc(Cn2c(C(=O)O)c(C=O)c3ccccc32)cc1	n	n	37.8	n	n	n	154.8	n	60.4
C=CCn1c(=O)c(C=Nc2c(OC)cccc2[N+](=O)[O-])c(O)n(CCCC)c1=O	n	n	78.1	n	n	n	53.2	n	47.0
COc1cc(/C=C/C(=O)c2c(O)n(CCc3ccccc3)c(=O)[nH]c2=O)ccc1O	n	n	53.0	n	n	n	60.8	n	n
C[C@@H]1CN([C@@H](C)CO)C(=O)CCCn2cc(nn2)CO[C@H]1CN(C)C(=O)Oc1ccc2ccccc2c1	n	n	n	n	n	n	x	x	x
O=C1NCN(c2ccccc2)C12CCN(C(c1ccccc1OC(F)(F)F)c1nnnn1C1CCCC1)CC2 (stereo unspecified)	n	n	n	n	n	n	x	x	x
C=CCn1c(=O)c(C=Nc2cccc([N+](=O)[O-])c2)c(O)n(CCCC)c1=O	n	n	69.2	n	n	n	45.9	n	n
Cc1cc(C)cc(-n2c(C)cc(/C=C3\C(=O)NC(=O)N(C)C3=O)c2C)c1	n	n	n	n	n	n	x	x	x
O=C1NC(=O)N(c2ccc(Cl)cc2)C(=O)/C1=C/c1coc2ccc(O)cc2c1=O	n	n	53.6	n	n	n	n	n	n
CCN(CC)c1ccc(/C=C2\C(=O)NC(=S)N(C)C2=O)o1	n	n	x	n	n	n	x	x	x
COC(=O)C1=C(c2ccc(OCc3ccccc3)c(F)c2)C[C@@H]2CC[C@H]1N2C	n	n	n	n	n	n	x	x	x
COc1ccc2c3c([nH]c2c1)C(C)=NCC3	n	n	65.3	n	n	n	n	n	n
O=c1[nH]c2ccccc2n1C1CCN(Cc2ccc(-c3nc4ccc(F)cc4nc3-c3ccccc3)cc2)CC1	n	n	x	x	n	n	x	x	x
Cc1cccc(CN2CCN(CC(=O)N3CCC4(CC3)OCCO4)C2=O)c1	n	n	80.8	n	n	n	n	n	n
CCCCCCCSc1cc(OC)c(CCNC)cc1OC	n	n	n	n	n	n	x	x	x
O=c1[nH]c(=O)n(Cc2ccccc2)c(O)c1C=NCCCO	n	n	x	n	n	n	x	x	x
O=C(N/N=C/c1c(O)n(CCc2ccc(F)cc2)c(=O)[nH]c1=O)c1ccccc1	n	n	38.6	n	n	n	n	n	n
COc1ccc(CCn2c(O)c(C=Nc3ccccc3F)c(=O)[nH]c2=O)cc1OC	n	n	34.8	n	n	n	n	n	n
S=C(NCCc1ccccc1)N1Cc2ccc(Br)cc2-n2nncc2C1	n	n	n	n	n	x	x	x	x
COc1ccc2c(c1)[nH]c1c(C)nccc12	n	n	n	n	n	n	x	x	x
CCCCCSc1cc(OC)c(CCNC)cc1OC	n	n	138.3	n	n	n	n	n	n
COc1ccc(CCn2c(O)c(C=NCCCO)c(=O)[nH]c2=O)cc1OC	n	n	n	n	n	n	x	x	x
C[C@@H]1CN([C@H](C)CO)C(=O)CCCn2nncc2CO[C@@H]1CN(C)C(=O)Oc1ccc2ccccc2c1	n	n	n	n	n	n	x	x	x
O=c1[nH]c(=O)n(Cc2ccccc2)c(O)c1/C=N/NCCO	n	n	47.0	n	n	n	n	n	n
Cc1cc(C=C2C(=O)N(C)C(=S)N(C)C2=O)c(C)n1-c1ccncc1	n	n	42.1	n	n	n	n	n	n
SMILES	SKN-1 inh	SUMO1 PPI mod	Rpn11 inh	DNMT1 inh	CSN inh	MT1-MMP act inh	Rpn11 inh conf	MMP-2 counter-1	Thrombin inh	others
COc1ccc(-n2nnnc2C(CCSC)N2CCC(n3c(=O)[nH]c4ccccc43)CC2)cc1 (stereo unspecified)	n	n	n	n	n	n	x	x	x
CCN(CC)c1ccc(N=Cc2c(O)n(-c3ccccc3)c(=O)[nH]c2=O)cc1	n	n	n	n	n	n	x	x	x
Cc1cccn2c(=O)c3cc(C(=O)N4CCC5(CC4)OCCO5)n(C)c3nc12	n	n	69.4	n	n	n	n	n	n
Cc1ccnc(-n2c(C)cc(C=C3C(=O)N(C)C(=S)N(C)C3=O)c2C)c1	n	n	47.3	n	n	n	n	n	n
O=C(N/N=C/c1c(O)n(CCc2ccccc2)c(=O)[nH]c1=O)c1ccccc1O	n	n	57.5	n	n	n	61.5	n	n
CCOC(=O)c1c(-n2c(C)cc(C=C3C(=O)NC(=S)NC3=O)c2C)sc2c1CCCC2	n	n	43.0	100.4	49.0	n	n	n	n	DNMT1 interf DR=n;DNMT1 inh conf=n;Beacon interf=n;CSN deneddyl val=82.8;MMP-2 counter-2=31.3;Thrombin cntr=n
COC(=O)C1=C(c2ccc(OC(F)(F)F)cc2)C[C@@H]2CC[C@H]1N2C(=O)NCCNC(C)=O	n	n	n	n	n	n	x	x	x
O=C(c1cccn2c(=O)c3cc(Br)ccc3nc12)N1CCC2(CC1)OCCO2	n	n	n	n	n	n	x	x	x
Cc1ccc(/C=C2\C(=O)NC(=O)N(CC3CCCO3)C2=O)s1 (stereo unspecified)	n	n	n	n	n	n	x	x	x
CCCOP(=O)(OCCC)C(NC(=O)c1cc(OC)c(OC)c(OC)c1)c1ccccc1 (stereo unspecified)	n	n	139.6	n	n	n	n	n	n
